{"source": "paper PMC3166234", "about": "(Analytical biochemistry, 2011)", "target": "PFKFB3 2-kinase (Homo sapiens, UniProt Q16875)", "sequence (Q16875 whole entry)": "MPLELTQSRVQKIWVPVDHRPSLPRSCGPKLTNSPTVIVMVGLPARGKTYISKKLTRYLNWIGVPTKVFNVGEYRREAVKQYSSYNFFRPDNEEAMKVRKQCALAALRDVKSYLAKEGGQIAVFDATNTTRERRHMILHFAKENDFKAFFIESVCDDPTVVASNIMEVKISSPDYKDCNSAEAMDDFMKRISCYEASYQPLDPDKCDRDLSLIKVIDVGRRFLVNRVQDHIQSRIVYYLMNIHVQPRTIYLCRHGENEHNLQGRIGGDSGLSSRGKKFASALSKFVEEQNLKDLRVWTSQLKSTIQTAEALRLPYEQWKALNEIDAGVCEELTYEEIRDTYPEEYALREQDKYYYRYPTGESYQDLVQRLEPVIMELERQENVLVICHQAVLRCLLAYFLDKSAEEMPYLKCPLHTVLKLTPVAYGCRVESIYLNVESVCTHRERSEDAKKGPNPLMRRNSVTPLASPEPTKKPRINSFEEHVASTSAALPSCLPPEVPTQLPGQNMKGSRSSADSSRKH", "test": "Steady-state inhibition kinetics of the PFKFB3 2-kinase", "assay_type": "biochemical", "outline": "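Recombinant human PFKFB3 2-kinase run in a two-step assay. F-2,6-P2 is first made with enzyme in TES pH 8.0, DTT, MgCl2 and Tween at 25°C, then stopped with KOH and neutralised. The product then allosterically activates PPi:PFK in an aldolase/TIM/GDH–NADH coupled system, read as A340 over 30 min. F-6-P, ATP and/or inhibitor concentrations are varied to define the inhibition type.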", "data": [{"smiles": "CCOC(=O)/C=C(/C)Sc1cc(O)c2ccccc2c1O", "note": "[NSC278631]", "values": [{"measurement": "type of inhibition against ATP", "setting": "ATP varied", "result": "uncompetitive"}, {"measurement": "type of inhibition against F-6-P", "setting": "F-6-P varied", "result": "competitive"}]}]}
